In ChEMBL document CHEMBL3120138, “Glucocorticoid receptor modulators informed by crystallography lead to a new rationale for receptor selectivity, function, and implications for structure-based design” (J Med Chem, 2014):

Tests used:
Assay type in all cases: cell-based
Glucocorticoid receptor = molecular target: T1, Glucocorticoid receptor (Homo sapiens, UniProt P04150); experiment: Displacement of [3H]-dexamethasone from human glucocorticoid receptor expressed in HEK293 cells
T1 sequence (P04150 whole entry): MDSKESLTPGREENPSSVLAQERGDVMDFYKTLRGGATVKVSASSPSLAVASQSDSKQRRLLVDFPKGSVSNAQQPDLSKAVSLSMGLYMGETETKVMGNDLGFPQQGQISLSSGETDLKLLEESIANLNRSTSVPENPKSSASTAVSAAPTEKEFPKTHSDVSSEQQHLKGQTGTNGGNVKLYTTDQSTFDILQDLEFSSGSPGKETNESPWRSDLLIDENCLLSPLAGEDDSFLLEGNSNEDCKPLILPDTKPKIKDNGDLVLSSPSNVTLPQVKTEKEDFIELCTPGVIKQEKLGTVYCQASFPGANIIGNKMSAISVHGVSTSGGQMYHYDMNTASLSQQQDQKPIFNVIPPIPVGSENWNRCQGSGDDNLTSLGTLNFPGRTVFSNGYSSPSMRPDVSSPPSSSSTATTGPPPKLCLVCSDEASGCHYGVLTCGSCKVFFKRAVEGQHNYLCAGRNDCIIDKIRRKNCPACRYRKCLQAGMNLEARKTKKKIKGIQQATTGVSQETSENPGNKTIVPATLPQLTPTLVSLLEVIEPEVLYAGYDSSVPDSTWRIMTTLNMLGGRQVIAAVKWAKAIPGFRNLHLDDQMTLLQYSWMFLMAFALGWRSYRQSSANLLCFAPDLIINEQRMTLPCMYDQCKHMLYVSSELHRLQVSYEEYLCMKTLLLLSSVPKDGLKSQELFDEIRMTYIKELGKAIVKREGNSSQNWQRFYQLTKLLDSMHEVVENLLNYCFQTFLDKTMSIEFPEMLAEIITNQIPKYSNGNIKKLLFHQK

Progesterone receptor = molecular target: T2, Progesterone receptor (Homo sapiens, UniProt P06401); experiment: Displacement of [3H]-methyltrienolone from human progesterone receptor expressed in HEK293 cells
T2 sequence (P06401 whole entry): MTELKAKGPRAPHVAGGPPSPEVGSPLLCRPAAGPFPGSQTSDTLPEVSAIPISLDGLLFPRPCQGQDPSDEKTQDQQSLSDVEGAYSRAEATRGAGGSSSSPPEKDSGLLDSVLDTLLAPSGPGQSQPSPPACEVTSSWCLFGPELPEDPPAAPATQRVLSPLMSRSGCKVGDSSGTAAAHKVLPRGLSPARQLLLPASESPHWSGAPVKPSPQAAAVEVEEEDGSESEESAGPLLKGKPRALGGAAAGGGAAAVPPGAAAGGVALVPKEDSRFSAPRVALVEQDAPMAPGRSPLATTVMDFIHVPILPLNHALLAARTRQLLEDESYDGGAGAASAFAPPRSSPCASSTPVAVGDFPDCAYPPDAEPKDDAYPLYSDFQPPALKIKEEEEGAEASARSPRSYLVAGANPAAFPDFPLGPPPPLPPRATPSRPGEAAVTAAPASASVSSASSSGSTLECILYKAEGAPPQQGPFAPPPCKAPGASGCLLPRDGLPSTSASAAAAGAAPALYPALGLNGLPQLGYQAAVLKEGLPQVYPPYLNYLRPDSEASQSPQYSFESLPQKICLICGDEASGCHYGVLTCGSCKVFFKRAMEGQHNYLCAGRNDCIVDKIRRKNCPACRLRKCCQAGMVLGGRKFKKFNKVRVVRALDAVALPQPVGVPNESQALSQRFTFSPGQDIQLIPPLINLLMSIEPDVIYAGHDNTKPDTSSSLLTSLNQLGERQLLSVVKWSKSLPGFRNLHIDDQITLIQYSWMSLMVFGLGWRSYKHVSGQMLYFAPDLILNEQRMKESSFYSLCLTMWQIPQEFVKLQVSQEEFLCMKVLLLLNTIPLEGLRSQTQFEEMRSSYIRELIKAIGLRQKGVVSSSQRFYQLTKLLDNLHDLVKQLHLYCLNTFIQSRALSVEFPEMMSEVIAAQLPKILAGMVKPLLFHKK
Procedure, shortened: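 Competition binding used lysates of HEK293 cells overexpressing the human receptor. The tracer was ³H-aldosterone for MR and ³H-methyltrienolone for PR. Competitor was tested from 0.01 nM to 10 μM. IC50 was converted to Ki by Cheng–Prusoff. Values are means of at least three experiments, each run in triplicate.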

Androgen receptor = molecular target: T3, Androgen receptor (Homo sapiens, UniProt P10275); experiment: Displacement of [3H]-methyltrienolone from human androgen receptor expressed in HEK293 cells
T3 sequence (P10275 whole entry): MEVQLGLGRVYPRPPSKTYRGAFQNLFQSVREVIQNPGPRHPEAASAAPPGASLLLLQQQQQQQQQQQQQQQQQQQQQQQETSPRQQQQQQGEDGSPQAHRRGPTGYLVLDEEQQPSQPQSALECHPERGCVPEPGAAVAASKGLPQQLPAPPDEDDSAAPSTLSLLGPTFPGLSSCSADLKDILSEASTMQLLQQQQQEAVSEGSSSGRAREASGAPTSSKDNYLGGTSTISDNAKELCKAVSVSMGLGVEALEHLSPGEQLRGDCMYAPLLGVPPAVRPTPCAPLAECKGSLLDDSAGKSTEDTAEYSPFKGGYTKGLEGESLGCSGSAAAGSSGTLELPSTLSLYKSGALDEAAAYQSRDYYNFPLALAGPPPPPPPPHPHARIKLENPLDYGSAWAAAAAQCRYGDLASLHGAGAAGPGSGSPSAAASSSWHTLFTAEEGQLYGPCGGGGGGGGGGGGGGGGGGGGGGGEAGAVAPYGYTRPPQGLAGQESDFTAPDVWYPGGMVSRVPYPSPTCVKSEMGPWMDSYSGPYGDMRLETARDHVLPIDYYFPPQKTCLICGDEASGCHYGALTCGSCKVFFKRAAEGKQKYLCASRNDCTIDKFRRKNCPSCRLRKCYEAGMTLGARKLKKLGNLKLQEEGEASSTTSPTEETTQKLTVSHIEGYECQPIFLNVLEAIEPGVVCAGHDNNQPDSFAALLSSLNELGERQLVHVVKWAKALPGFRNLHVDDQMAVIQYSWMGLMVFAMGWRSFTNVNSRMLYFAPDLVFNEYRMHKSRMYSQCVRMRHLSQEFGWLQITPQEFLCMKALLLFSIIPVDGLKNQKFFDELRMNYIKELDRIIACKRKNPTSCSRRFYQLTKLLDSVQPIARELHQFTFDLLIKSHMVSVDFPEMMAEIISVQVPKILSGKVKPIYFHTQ

| SMILES | Ki (Glucocorticoid receptor) [nM] | Ki (Progesterone receptor) [nM] | Ki (Androgen receptor) [nM] |
| --- | --- | --- | --- |
| CC/C(=C1\c2ccccc2OCc2cccc(OC)c21)c1cccc(NS(C)(=O)=O)c1 | 0.268 | 26.8 | 239 |
| CC/C(=C1/c2ccccc2COc2ccccc21)c1cccc(NS(C)(=O)=O)c1 | 0.146 | 15.5 | 9.74 |
| C/C(=C1/c2ccccc2COc2ccccc21)c1cccc(NS(C)(=O)=O)c1 | 0.257 | 6.17 | 5.98 |
| CS(=O)(=O)Nc1cccc(C=C2c3ccccc3CCc3ccccc32)c1 | 0.226 | 99 | 418 |
